The source of these data is ChEMBL document CHEMBL1137782, “Identification of peptide substrate and small molecule inhibitors of testis-specific serine/threonine kinase1 (TSSK1) by the developed assays” (J Med Chem, 2009).

A value given as a limit tells only on which side of the number the result lay.

One may read the IC50 as the concentration that inhibits the measured activity by half. A word on the inhibition: it is the change of the read-out against control, counted positive when it falls. Higher therefore signals a strong effect. A word on the Km: it is the substrate concentration at which the rate is half of its maximum.

The target of data set [1] is T1, Testis-specific serine/threonine-protein kinase 1 (Homo sapiens, UniProt Q9BXA7).
T1 sequence (Q9BXA7 whole entry): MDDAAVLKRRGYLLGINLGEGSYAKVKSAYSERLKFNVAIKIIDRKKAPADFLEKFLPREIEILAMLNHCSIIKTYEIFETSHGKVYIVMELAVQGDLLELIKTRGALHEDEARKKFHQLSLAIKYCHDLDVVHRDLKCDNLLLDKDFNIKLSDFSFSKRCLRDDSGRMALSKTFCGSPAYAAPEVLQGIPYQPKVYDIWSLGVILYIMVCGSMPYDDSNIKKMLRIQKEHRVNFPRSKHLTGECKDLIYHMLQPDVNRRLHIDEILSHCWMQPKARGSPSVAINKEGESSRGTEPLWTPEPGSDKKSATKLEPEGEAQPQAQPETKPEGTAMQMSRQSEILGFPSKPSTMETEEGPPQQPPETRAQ
The experiment in a line: Inhibition of TSSK1-catalyzed phosphorylation of AALVRQMSVAFFFK substrate by LC-MS based HTP assay in presence of Pep8-(O2). The procedure, abridged: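 TSSK1 reaction at final 75 ng/well enzyme, 10 μM Pep8, 25 μM ATP in Tris-HCl/MgCl2/BSA/DTT buffer, 90 min at 37 °C. Acetonitrile quench carried 7 μM sulfone internal standard Pep8-P(O2). After 15000g spin, C18 HPLC-MS analysis. Pep8-P concentration calculated from its peak area relative to the internal standard using a normalization factor, and IC50 derived from that.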

In data set [2] the target is T2, Testis-specific serine/threonine-protein kinase 1 (Homo sapiens) (UniProt Q9BXA7).
T2 sequence (whole entry): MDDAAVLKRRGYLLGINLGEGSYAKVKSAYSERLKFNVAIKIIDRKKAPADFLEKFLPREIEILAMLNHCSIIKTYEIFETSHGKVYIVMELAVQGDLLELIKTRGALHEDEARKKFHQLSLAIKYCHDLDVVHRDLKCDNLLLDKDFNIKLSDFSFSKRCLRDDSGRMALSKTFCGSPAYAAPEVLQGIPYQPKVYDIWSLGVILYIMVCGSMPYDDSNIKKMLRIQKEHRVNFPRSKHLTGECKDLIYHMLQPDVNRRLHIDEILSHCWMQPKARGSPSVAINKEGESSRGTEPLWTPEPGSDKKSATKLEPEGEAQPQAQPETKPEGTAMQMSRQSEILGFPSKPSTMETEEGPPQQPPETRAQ
Kind of data set: Inhibition of TSSK1-catalyzed phosphorylation of AALVRQMSVAFFFK substrate at 20 uM by luminescent kinase assay. The procedure, abridged:
(§1)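 Luminescent Kinase-Glo read-out of ATP left after reaction. Buffer 40 mM Tris-HCl, 20 mM MgCl2, 0.1 mg/mL BSA, 2 mM DTT. Final 0.5 μg/well TSSK1, 10 μM Pep8 peptide, 1.5 μM ATP. Incubated 2 h at 37 °C, then an equal volume of Kinase-Glo added for 10 min at room temperature before luminescence (RLU) reading. Controls lacked peptide or lacked TSSK1; staurosporine 100 μM as positive control.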

The target of data set [3] is T1, Testis-specific serine/threonine-protein kinase 1. Kind of data set: Inhibition of TSSK1-catalyzed phosphorylation of AALVRQMSVAFFFK substrate by luminescent kinase assay. In short, it runs like this: as §1
Data set [4] has the same target. Kind of data set: Inhibition of TSSK1-catalyzed phosphorylation of AALVRQMSVAFFFK substrate by LC-MS based HTP assay in absence of Pep8-(O2). In short, it runs like this: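 End-point LC-MS read-out of phosphorylated Pep8 (Pep8-P). Reaction in 40 mM Tris-HCl, 20 mM MgCl2, 0.1 mg/mL BSA, 2 mM DTT with final 75 ng/well TSSK1, 10 μM Pep8, 25 μM ATP, run 90 min at 37 °C. Quenched with acetonitrile, spun 15000g 10 min, then analysed by C18 HPLC-MS using formic acid/acetonitrile gradient. IC50 taken from Pep8-P peak area with no internal standard.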

Substrate in data set [5]: CSCC[C@H](NC(=O)[C@H](CCC(N)=O)NC(=O)[C@H](CCCNC(=N)N)NC(=O)[C@@H](NC(=O)[C@H](CC(C)C)NC(=O)[C@H](C)NC(=O)[C@H](C)N)C(C)C)C(=O)N[C@@H](CO)C(=O)N[C@H](C(=O)N[C@@H](C)C(=O)N[C@@H](Cc1ccccc1)C(=O)N[C@@H](Cc1ccccc1)C(=O)N[C@@H](Cc1ccccc1)C(=O)N[C@@H](CCCCN)C(=O)O)C(C)C
The experiment in a line: (§2) Activity at TSSK1 by Michaelis-Menten plot. The procedure, abridged:
(§3)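 Enzyme time courses quantified phosphorylated Pep8 by LC-MS. ATP was varied 3.13–200 μM with Pep8 at 30 μM, or Pep8 0–40 μM with ATP at 200 μM. Reactions were quenched with acetonitrile containing 7 μM sulfone internal standard. Initial velocities were taken in duplicate and fitted to Michaelis-Menten by nonlinear least squares.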

Substrate in data set [6]: Nc1ncnc2c1ncn2[C@@H]1O[C@H](COP(=O)(O)OP(=O)(O)OP(=O)(O)O)[C@@H](O)[C@H]1O
The description is as §2. The procedure, abridged: as §3

For `CC(=O)Nc1ccc(-c2nc3cc4[nH]c(=O)c(C)nc4cc3n2CCCc2ccccc2)cc1`, the IC50 in data set [1] is 98 µM.

`C=CC(=O)Oc1cc(O)c2c(CCC)cc(=O)oc2c1` registered an inhibition in data set [2] above 40%.

Regarding `CC(C)c1nc2cc3c(cc2[nH]c1=O)nc(-c1ccc(C(=O)O)cc1)n3CCCc1ccccc1`, the IC50 in data set [1] came out at 38 µM.

The molecule `CCc1cc(=O)oc2cc3c(c(O)c12)C(=O)CC(C)O3` (stereo not drawn) gave an inhibition in data set [2] above 40%.

The molecule `O=c1oc2cc(O)cc(O)c2c2c1CCCC2` gave an inhibition in data set [2] above 40%.

`CCCc1c(Cl)c(=O)oc2cc(O)cc(O)c12` returned an inhibition in data set [2] above 40%.

As to `CCCc1cc(=O)oc2cc3c(c(O)c12)C(=O)CC(C)O3` (stereo not drawn), in data set [3], half-maximal inhibition (IC50) was put at 38.7 µM. In data set [2], this molecule returned an inhibition above 40%.

Turning to `O=C(c1ccc(-c2ccc(C(=O)C(O)S(=O)(=O)O)cc2)cc1)C(O)S(=O)(=O)O` (stereo not drawn), the figures for the IC50 in data set [3], in data set [4] and in data set [1] were 24.8 µM, 14.4 µM and 19.1 µM, respectively.

In data set [3], `O=C(c1ccc(-c2ccc(C(=O)C(O)O)cc2)cc1)C(O)O` displayed an IC50 of 43.2 µM. The molecule also showed an inhibition in data set [2] above 40%.

Regarding `CCCCCCCn1c(-c2ccc(O)c(O)c2)nc2cc3[nH]c(=O)c(C(C)C)nc3cc21`, the IC50 in data set [1] was 72 µM.

For `Cc1c(Cc2ccccc2)c(=O)oc2cc(O)cc(O)c12`, the inhibition in data set [2] is above 40%.

As for `CC(C)C[C@H](CC(=O)N[C@H](CCC(N)=O)C(=O)O)NC(=O)c1cc(Cl)ccc1N`, in data set [2], the inhibition is above 40%.

B1: Testis-specific serine/threonine-protein kinase 1 (Homo sapiens), Q9BXA7 (protein)
chain: MDDAAVLKRRGYLLGINLGEGSYAKVKSAYSERLKFNVAIKIIDRKKAPADFLEKFLPREIEILAMLNHCSIIKTYEIFETSHGKVYIVMELAVQGDLLELIKTRGALHEDEARKKFHQLSLAIKYCHDLDVVHRDLKCDNLLLDKDFNIKLSDFSFSKRCLRDDSGRMALSKTFCGSPAYAAPEVLQGIPYQPKVYDIWSLGVILYIMVCGSMPYDDSNIKKMLRIQKEHRVNFPRSKHLTGECKDLIYHMLQPDVNRRLHIDEILSHCWMQPKARGSPSVAINKEGESSRGTEPLWTPEPGSDKKSATKLEPEGEAQPQAQPETKPEGTAMQMSRQSEILGFPSKPSTMETEEGPPQQPPETRAQ
For B1, the results for the Km in data set [5] and in data set [6] were 25.2 µM and 50.5 µM, respectively.
